“And” between values parts separate entries of the source, which are not always exact repeats. Equal values may be shown once. “Also recorded” adds a separate entry of the source. Read-outs that look alike come from different tables or passages of the source.
Key:
[1] = system: tumor cell growth; conditions: inhibition of tumor cell growth in vitro; cited from earlier work
[2] = Stability of satraplatin spiked plasma at room temperature; assay type: in vitro ADME
[3] = assay type: in vivo, rhesus monkeys (Macaca mulatta)
Outline: (§1)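 Five adult male rhesus monkeys (7.3–14.9 kg) were fasted ≥6 h before and 2 h after dosing and given IV ondansetron 0.1 mg/kg (max 2 mg) beforehand. A single dose of test compound, 6 mg/kg (human equivalent 120 mg/m2) in 5% DMSO/0.9% saline, was infused over 1 h through a central venous catheter, with IV fluid hydration during and after.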

[4] = Tolerability of a single IV dose of satraplatin in non-human primates; assay type: in vivo, rhesus monkeys (Macaca mulatta); conditions: single 120 mg/m^2 (6 mg/kg) IV dose over 1 h in NHP
Outline: as §1

[5] = Plasma ultrafiltrate pharmacokinetics of satraplatin; assay type: in vivo, rhesus monkeys (Macaca mulatta)
Outline: as §1

[6] = cited from earlier work
[7] = brain microdialysis in the same NHP model; cited from earlier work
[8] = cited from earlier work; remark: listed apart in the source
[9] = carboplatin administration every 4 weeks; cited from earlier work
[10] = CSF from intralumbar catheter, animal 1, 6 mg/kg IV over 1 h
[11] = plasma UF, individual animal, 6 mg/kg IV over 1 h, 6 mg/kg

## N.NC1CCCCC1.[Cl-].[Cl-].[Pt+2] [JM-118]
[1]
  potency relative to parent drug satraplatin: up to 16 fold

## CC(=O)[O][Pt]([NH2])([Cl])([Cl])([NH]C1CCCCC1)[O]C(C)=O [Satraplatin, (OC-6–43)-bis(acetato)amminedichloro(cyclohexylamine)platinum]
[2]
  stability of spiked plasma: at least 2 h
[3]; [10]
  Cmax: 620 nM
  Tmax: 1.1 h
[3]; CSF penetration, individual animal, 6 mg/kg IV over 1 h, 6 mg/kg
  Ratio AUC0–48h CSF: AUC0–48h plasma UF: 7.4% and 4.6% and 2.2% and 3.9%
[3]; CSF, individual animal, 6 mg/kg IV over 1 h, 6 mg/kg
  AUC0–48h: 2.43 µM·h and 1.26 µM·h and 0.49 µM·h and 1.14 µM·h
[3]; CSF, median (range) of NHP
  AUC0–48h, median (range): 1.2 (0.49–2.43) μM h
[3]; CSF, median, unit as printed in the results text
  AUC0–48 for CSF, median (range): 1.2 µM
[3]; median (range) of NHP
  CSF penetration (Ratio AUC0–48h CSF: AUC0–48h plasma UF), median (range): 4.3 (2.2–7.4) %
[3]; read-out: Cmax, median (range), CSF, median (range) of NHP
  Cmax: 90 nM
[4]
  Tolerability: well tolerated; also recorded: no adverse clinical or laboratory sequelae
[5]; plasma UF exposure, NHP IV versus human oral
  AUC0–24h in NHP after IV relative to humans at equivalent oral doses: approximately 20 fold
[5]; plasma UF, individual animal, 6 mg/kg (120 mg/m^2) IV over 1 h, time after start of infusion, 6 mg/kg
  Tmax: 1.1 h and 1.0 h and 0.5 h
[5]; [11]
  AUC0–48h: 33.2 µM·h and 27.4 µM·h and 22.6 µM·h and 29.2 µM·h
  Cmax: 10.6 µM and 10.4 µM and 5.7 µM and 6.9 µM and 8.3 µM
[5]; plasma UF, individual animal, dose/AUC0–inf, 6 mg/kg IV over 1 h
  Cl: 0.34 L/h/kg and 0.31 L/h/kg and 0.37 L/h/kg and 0.36 L/h/kg
[5]; plasma UF, individual animal, terminal half-life, 6 mg/kg IV over 1 h, 6 mg/kg
  T½: 13.4 h and 19.5 h and 18.8 h and 17.4 h and 25 h
[5]; plasma UF, median (range) of 5 NHP
  Cl, median (range): 0.36 (0.31–0.37) l/h/kg
[5]; plasma UF, median (range) of 5 NHP, 6 mg/kg IV over 1 h
  AUC0–48h, median (range): 29.2 (22.6–33.2) μM h
[5]; plasma UF, median (range) of 5 NHP, 6 mg/kg IV over 1 h, after start of infusion
  Tmax, median (range): 1.0 (0.5–1.1) h
[5]; plasma UF, median (range) of 5 NHP, extrapolated to infinity
  AUC0–inf, median (range): 32.1 (24.7–38.2) μM h
[5]; plasma UF, median (range) of 5 NHP, terminal half-life
  T½, median (range): 18.8 (13.4–25) h
[6]; daily dosing in clinical trials
  accumulation factor: ≤ 4.1
[6]; human phase I trials after oral dosing, mean
  half-life: 7 h

## N.N.O=C([O-])C1(C(=O)[O-])CCC1.[Pt+2] [carboplatin]
[7]
  CNS penetration: < 5%
[8]; non-human primate model
  CSF penetration: 2.6%
[9]
  incidence of anaphylaxis: ≤ 22%

## N.N.[Cl][Pt][Cl] [cisplatin]
[8]; in vivo
  CSF penetration: 3.7%
